Converted amounts (≈) assume the structure as drawn.
Columns and labels:
[1] = tested on: Staphylococcus aureus; test: Antibacterial activity against Staphylococcus aureus; format: functional
[2] = Inhibition of Escherichia coli topoisomerase-4
[3] = tested on: Escherichia coli; test: microbe, parasite or virus in culture; settings: ATCC 25922, 18 h
[4] = molecular target: DNA gyrase subunit B (Staphylococcus aureus) (UniProt P0A0K8); test: (§1) Inhibition of Staphylococcus aureus DNA gyrase B assessed as residual activity at 1 uM preincubated for 10 mins followed by ATP addition measured after 30 mins by purine nucleoside phosphorylase enzyme coupled spectrophotometric method relative to control
[5] = tested on: Escherichia coli; test: as §1, with “Escherichia coli C-terminal His6-tagged topoisomerase-4 expressed in Escherichia coli BL21(DE3)” for “Staphylococcus aureus DNA gyrase B”
[6] = Inhibition of Staphylococcus aureus topoisomerase-4 assessed as residual activity preincubated for 10 mins followed by ATP addition measured after 30 mins by purine nucleoside phosphorylase enzyme coupled spectrophotometric method
[7] = tested on: Staphylococcus aureus; test: Growth inhibition of Staphylococcus aureus ATCC 25923 at 50 uM after 24 hrs by broth microdilution method relative to control; format: functional; settings: ATCC 25923, 24 h, read-out: GI
[8] = tested on: Enterococcus faecalis; test: Growth inhibition of Enterococcus faecalis ATCC 29212 at 50 uM after 24 hrs by broth microdilution method relative to control; format: functional; settings: ATCC 29212, 24 h, read-out: GI
[9] = tested on: Escherichia coli; test: Growth inhibition of Escherichia coli ATCC 25922 at 50 uM after 24 hrs by broth microdilution method relative to control; format: functional; settings: ATCC 25922, 24 h, read-out: GI
[10] = tested on: Pseudomonas aeruginosa; test: Growth inhibition of Pseudomonas aeruginosa ATCC 27853 at 50 uM after 24 hrs by broth microdilution method relative to control; format: functional; settings: ATCC 27853, 24 h, read-out: GI
[11] = molecular target: DNA gyrase subunit B (Escherichia coli, UniProt P0AES6); test: Inhibition of Escherichia coli DNA gyrase by supercoiling assay
[12] = tested on: Staphylococcus aureus; test: Inhibition of Staphylococcus aureus topoisomerase-4 assessed as residual activity at 1 uM preincubated for 10 mins followed by ATP addition measured after 30 mins by purine nucleoside phosphorylase enzyme coupled spectrophotometric method relative to control
[13] = tested on: Escherichia coli; test: Growth inhibition of tolC deficient Escherichia coli JW5503 at 50 uM after 24 hrs by broth microdilution method relative to control; format: functional; settings: JW5503, 24 h, read-out: GI
[14] = tested on: Escherichia coli; test: Growth inhibition of lpxC deficient Escherichia coli JD17464 at 50 uM after 24 hrs by broth microdilution method relative to control; format: functional; settings: JD17464, 24 h, read-out: GI
[15] = tested on: HUVEC; test: Cytotoxicity against HUVEC assessed as reduction in cell proliferation after 72 hrs by MTS assay; format: cell-based; settings: Homo sapiens
Method in brief: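 MTS assay in HUVEC grown in Eagle's MEM with 2 mM L-glutamine, penicillin/streptomycin and 10% FBS, at 37 °C under 5% CO2. Cells seeded at 2000 per well, attached for 24 h, then exposed to six compound concentrations (0.5% DMSO final) for 72 h. Reagent added for 3 h before reading A490. IC50 derived against DMSO-treated cells; triplicate wells, two repeats.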

Sequence of DNA gyrase subunit B (Staphylococcus aureus) (P0A0K8 2-644 limits assumed): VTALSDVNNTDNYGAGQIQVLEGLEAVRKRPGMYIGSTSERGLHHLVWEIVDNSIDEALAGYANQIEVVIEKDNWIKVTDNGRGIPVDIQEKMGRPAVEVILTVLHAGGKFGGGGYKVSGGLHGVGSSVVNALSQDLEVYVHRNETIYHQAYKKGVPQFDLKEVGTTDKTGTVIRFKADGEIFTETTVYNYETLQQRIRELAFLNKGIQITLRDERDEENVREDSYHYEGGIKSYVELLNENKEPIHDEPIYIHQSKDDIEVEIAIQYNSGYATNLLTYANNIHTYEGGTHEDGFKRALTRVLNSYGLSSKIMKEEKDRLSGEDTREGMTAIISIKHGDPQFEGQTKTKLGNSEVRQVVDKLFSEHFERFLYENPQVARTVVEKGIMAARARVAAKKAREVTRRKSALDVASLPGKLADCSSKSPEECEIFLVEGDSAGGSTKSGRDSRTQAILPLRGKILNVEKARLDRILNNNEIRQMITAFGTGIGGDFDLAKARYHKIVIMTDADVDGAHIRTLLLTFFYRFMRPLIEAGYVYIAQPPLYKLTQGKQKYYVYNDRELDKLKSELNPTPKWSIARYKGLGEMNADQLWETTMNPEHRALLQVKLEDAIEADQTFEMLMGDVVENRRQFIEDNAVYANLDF

SMILES	Activity [4] [%]	Activity [5] [%]	inhibition of growth at 50 µM [7] [%]	inhibition of growth at 50 µM [8] [%]	inhibition of growth at 50 µM [9] [%]	inhibition of growth at 50 µM [10] [%]	IC50 [11] [nM]	also measured
CNc1cc(F)cc2c1[nH]c1nc(Oc3cnc(C)nc3)nc(N3C[C@H]4CCN[C@H]4C3)c12	–	–	–	–	–	–	–	MIC [1]: 0.06 µg/mL (≈ 0.138 µM); Ki [2]: < 0.1 nM
O=C(O)c1cn(C2CC2)c2cc(N3CCNCC3)c(F)cc2c1=O [CIPROFLOXACIN]	–	–	–	–	–	–	–	MIC90 [3]: 0.05 µM (≈ 0.0166 µg/mL)
O=C(O)CNC(=O)c1ccc(NC(=O)c2cc(Br)c(Br)[nH]2)cc1OCc1ccccc1	79	100	19	2	10	-2	88	IC50 [6]: 39000 nM
NCCOc1cc(C(=O)N[C@@H](Cc2ccccc2)C(=O)O)ccc1NC(=O)c1cc(Br)c(Br)[nH]1	89	96	20	34	5	21	370	Activity [12]: 98%; inhibition of growth at 50 µM [13]: -6%; inhibition of growth at 50 µM [14]: 9%
COc1cc([C@@H]2c3cc4c(cc3[C@@H](O[C@@H]3O[C@@H]5CO[C@@H](C)O[C@H]5[C@H](O)[C@H]3O)[C@H]3COC(=O)[C@H]23)OCO4)cc(OC)c1O [ETOPOSIDE]	–	–	–	–	–	–	–	IC50 [15]: 5210 nM
